# Data reported in ChEMBL document CHEMBL1155062, “Antileishmanial activity screening of 5-nitro-2-heterocyclic benzylidene hydrazides” (Bioorg Med Chem, 2008).
# Activity calls are given as the source filed them. The calls are words filed in the database; no cut-off is given here.
# System: Leishmania donovani
# Test: Antileishmanial activity against Leishmania donovani promastigotes after 48 hrs by alamar blue assay
# Assay type: functional, organism-based
# Procedure, shortened: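 L. donovani promastigotes grown in RPMI 1640 with 10% fetal calf serum at 26 °C. A 3-day-old culture was diluted to 5 × 10⁵ promastigotes/mL. Drug dilutions were made directly in the cell suspension and incubated 48 h at 26 °C.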
SMILES,Activity,IC50 [µM],IC90 [µM]
CN(C)c1cccc(C(=O)N/N=C/c2ccc([N+](=O)[O-])s2)c1,inactive,,
Cc1ccc(C(=O)N/N=C/c2ccc([N+](=O)[O-])s2)cc1O,,2.3,4.59
O=C(N/N=C/c1ccc([N+](=O)[O-])o1)c1cccc(C(F)(F)F)c1,,10.4,24.1
O=C(N/N=C/c1ccc([N+](=O)[O-])o1)c1ccc([N+](=O)[O-])c(O)c1,,9.9,48.9
CN(C)c1ccc(C(=O)N/N=C/c2ccc([N+](=O)[O-])s2)cc1,inactive,,
Cc1cccc(C(=O)N/N=C/c2ccc([N+](=O)[O-])o2)c1,,19.8,> 36.6
O=C(N/N=C/c1ccc([N+](=O)[O-])s1)c1ccc([N+](=O)[O-])cc1,,2.81,5.31
NS(=O)(=O)c1cc(C(=O)N/N=C/c2ccc([N+](=O)[O-])o2)ccc1Cl,,38.5,88.5
O=C(N/N=C/c1ccc([N+](=O)[O-])o1)c1ccc(F)c(F)c1,,9.49,25.5
Nc1ccc(C(=O)N/N=C/c2ccc([N+](=O)[O-])s2)cc1,,2.24,> 34.5
O=C(N/N=C/c1ccc([N+](=O)[O-])o1)c1ccc(Cl)cc1,,7.83,23.8
COc1ccc(C(=O)N/N=C/c2ccc([N+](=O)[O-])o2)cc1,,8.99,25.9
COc1ccc(C(=O)N/N=C/c2ccc([N+](=O)[O-])s2)cc1,,7.21,26.2
Cc1ccc(C(=O)N/N=C/c2ccc([N+](=O)[O-])s2)cc1N,,2.24,4.7
O=C(N/N=C/c1ccc([N+](=O)[O-])o1)c1ccc(Cl)c([N+](=O)[O-])c1,inactive,,
O=C(N/N=C/c1ccc([N+](=O)[O-])o1)c1ccccc1,,11.2,29.7
N=C(N)c1ccc(OCCCCCOc2ccc(C(=N)N)cc2)cc1 [PENTAMIDINE],,1.06,
COc1ccc(C(=O)N/N=C/c2ccc([N+](=O)[O-])o2)cc1N,,16.4,131
O=C(N/N=C/c1ccc([N+](=O)[O-])o1)c1cccc(Cl)c1,,7.83,24.2
NS(=O)(=O)c1cc(C(=O)N/N=C/c2ccc([N+](=O)[O-])s2)ccc1Cl,,8.06,17.2
Nc1cc(C(=O)N/N=C/c2ccc([N+](=O)[O-])o2)ccc1O,,27,97.5
O=C(N/N=C/c1ccc([N+](=O)[O-])s1)c1ccc(F)c(F)c1,,2.15,4.92
COc1cc(C(=O)N/N=C/c2ccc([N+](=O)[O-])o2)ccc1C,,8.9,52.8
O=C(N/N=C/c1ccc([N+](=O)[O-])s1)c1ccc(Cl)cc1,,1.26,4.84
O=C(N/N=C/c1ccc([N+](=O)[O-])o1)c1ccc([N+](=O)[O-])cc1,,6.57,22.4
O=C(N/N=C/c1ccc([N+](=O)[O-])s1)c1cccc(Cl)c1,,2.74,6.78
O=C(N/N=C/c1ccc([N+](=O)[O-])s1)c1ccc(O)cc1,,0.89,4.46

SMILES,Activity,IC50 [µM],IC90 [µM]
O=C(N/N=C/c1ccc([N+](=O)[O-])s1)c1ccc(F)c(Cl)c1,,1.92,4.67
COc1cc(C(=O)N/N=C/c2ccc([N+](=O)[O-])o2)ccc1[N+](=O)[O-],,7.39,20.2
O=C(N/N=C/c1ccc([N+](=O)[O-])o1)c1ccc(Cl)c(Cl)c1,,1.68,26.9
Cc1ccc(C(=O)N/N=C/c2ccc([N+](=O)[O-])o2)cc1N,,0.62,2.88
CN(C)c1cccc(C(=O)N/N=C/c2ccc([N+](=O)[O-])o2)c1,,7.94,24.2
O=C(N/N=C/c1ccc([N+](=O)[O-])o1)c1ccc(O)cc1 [NIFUROXAZIDE],,2.4,17.8
COc1cc(C(=O)N/N=C/c2ccc([N+](=O)[O-])s2)ccc1C,,2.19,4.39
COc1cccc(C(=O)N/N=C/c2ccc([N+](=O)[O-])o2)c1,,10.4,26.6
O=C(N/N=C/c1ccc([N+](=O)[O-])o1)c1ccc(F)c(Cl)c1,,6.42,19.2
COc1ccc(C(=O)N/N=C/c2ccc([N+](=O)[O-])s2)cc1N,,4.69,18.3
CN(C)c1ccc(C(=O)N/N=C/c2ccc([N+](=O)[O-])o2)cc1,inactive,,
O=C(N/N=C/c1ccc([N+](=O)[O-])o1)c1cccc([N+](=O)[O-])c1,,9.86,26
O=C(N/N=C/c1ccc([N+](=O)[O-])s1)c1ccccc1,,6.54,25.4
Cc1ccc(C(=O)N/N=C/c2ccc([N+](=O)[O-])s2)cc1,,4.49,7.95
O=C(N/N=C/c1ccc([N+](=O)[O-])s1)c1ccc(C(F)(F)F)cc1,,0.82,1.89
O=C(N/N=C/c1ccc([N+](=O)[O-])s1)c1cccc(C(F)(F)F)c1,,3.79,6.41
COc1cc(C(=O)N/N=C/c2ccc([N+](=O)[O-])s2)ccc1[N+](=O)[O-],,2,3.91
O=C(N/N=C/c1ccc([N+](=O)[O-])s1)c1cccc([N+](=O)[O-])c1,,2.78,14.3
Cc1cccc(C(=O)N/N=C/c2ccc([N+](=O)[O-])s2)c1,,4.84,19
O=C(N/N=C/c1ccc([N+](=O)[O-])o1)c1ccc(C(F)(F)F)cc1,,8.86,24.4
O=C(N/N=C/c1ccc([N+](=O)[O-])o1)c1cccc(O)c1,,10.2,28
Nc1ccc(C(=O)N/N=C/c2ccc([N+](=O)[O-])o2)cc1,,2.66,14.6
O=C(N/N=C/c1ccc([N+](=O)[O-])s1)c1cccc(O)c1,,2.75,7.55
O=C(N/N=C/c1ccc([N+](=O)[O-])s1)c1ccc(Cl)c(Cl)c1,,0.41,0.87
Cc1ccc(C(=O)N/N=C/c2ccc([N+](=O)[O-])o2)cc1,,11,28.6
O=C(N/N=C/c1ccc([N+](=O)[O-])s1)c1ccc([N+](=O)[O-])c(O)c1,,5.45,18.4
COc1cccc(C(=O)N/N=C/c2ccc([N+](=O)[O-])s2)c1,,8.52,32.8
